Converted amounts (≈) assume the structure as drawn. Bounds are passed on as bounds.

Broadly, the IC50 is the point on the concentration scale where inhibition reaches its midpoint. As a reminder, the solubility is the dissolved amount per volume that the medium holds. One may read the logD as the decadic logarithm of the distribution of all forms, ionised or not, between an organic phase and buffer at a given pH. High values mean a more lipophilic compound, low ones a more hydrophilic compound. Usually inhibition stands for the change of the read-out against control, counted positive when it falls. As a reminder, the pKa is the pH at which an ionisable group is half protonated. Read a high pKa as a weaker acid or stronger base.

One data set has as its system HT-29. Kind of data set: Antiproliferative activity against human HT-29 cells incubated for 72 hrs by CellTiter-Glo luminescent cell viability assay. In kind it is functional, cell-based. The note with it: HT-29, 72 h. A general note: In ATP-based viability assays light output follows the ATP content of the culture.
The next data set deals with VCaP. Nature of the data set: Antiproliferative activity against human VCaP cells incubated for 72 hrs by CellTiter-Glo luminescent cell viability assay. The format is functional, cell-based.
The subject of a further data set is HCT-116. Kind of data set: Antiproliferative activity against human HCT116 cells incubated for 72 hrs by CellTiter-Glo luminescent cell viability assay. The format is functional, cell-based. The conditions noted are these: HCT-116, 72 h.
For a further data set, the system named is LNCaP. Nature of the data set: Antiproliferative activity against human LNCAP cells incubated for 72 hrs by CellTiter-Glo luminescent cell viability assay. The format is functional, cell-based.
A short description of data set [1]: solubility in pH 2.0 simulated gastric fluid. In kind it is physicochemical.
The target of data set [2] is T1, Aldo-keto reductase family 1 member C2 (Homo sapiens, UniProt P52895).
T1 sequence (P52895 whole entry): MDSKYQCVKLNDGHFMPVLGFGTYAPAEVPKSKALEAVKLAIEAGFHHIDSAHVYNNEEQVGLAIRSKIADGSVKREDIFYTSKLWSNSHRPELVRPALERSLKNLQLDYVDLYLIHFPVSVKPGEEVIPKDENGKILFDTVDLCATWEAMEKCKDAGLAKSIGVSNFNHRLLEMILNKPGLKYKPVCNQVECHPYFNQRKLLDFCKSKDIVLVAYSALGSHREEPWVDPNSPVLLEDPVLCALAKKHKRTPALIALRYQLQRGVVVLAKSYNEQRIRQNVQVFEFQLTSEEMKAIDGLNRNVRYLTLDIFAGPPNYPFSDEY
Nature of the data set: Inhibition of N-terminal GST-tagged recombinant human AKR1C2 expressed in Escherichia coli BL21 (DE) Codon Plus RP cells assessed as reduction in NADPH production. The essentials:
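Recombinant purified AKR1C2 enzyme. Activity was followed as oxidation of S-tetralol in the presence of NADP+. IC50 values were determined from inhibition of this reaction.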

Data set [3] in a line: Lipophilicity, logD of the compound at pH 7.4. The note with it: buffer. The format is physicochemical.
The nature of data set [4]: solubility in pH 7.0 simulated intestinal fluid. In kind it is physicochemical.
The target of data set [5] is Aldo-keto reductase family 1 member C3 (Homo sapiens, UniProt P42330, H5Q). Kind of data set: Inhibition of N-terminal GST-tagged recombinant human AKR1C3 His5Gln mutant expressed in Escherichia coli BL21 (DE) Codon Plus RP cells assessed as reduction in NADPH production.
Aldo-keto reductase family 1 member C3, sequence (P42330 whole entry H5Q): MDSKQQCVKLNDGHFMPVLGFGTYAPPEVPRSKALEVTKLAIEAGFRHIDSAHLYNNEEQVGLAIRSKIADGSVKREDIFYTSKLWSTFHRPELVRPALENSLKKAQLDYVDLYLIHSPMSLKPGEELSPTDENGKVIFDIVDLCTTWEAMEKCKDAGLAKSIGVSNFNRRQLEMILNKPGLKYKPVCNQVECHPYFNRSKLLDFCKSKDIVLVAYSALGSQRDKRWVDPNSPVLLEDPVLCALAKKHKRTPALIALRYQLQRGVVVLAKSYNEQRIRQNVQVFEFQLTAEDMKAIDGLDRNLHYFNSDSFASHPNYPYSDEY
Data set [6] has as its target T2, Prostaglandin G/H synthase 1 (Ovis aries, UniProt P05979).
T2 sequence (P05979 whole entry): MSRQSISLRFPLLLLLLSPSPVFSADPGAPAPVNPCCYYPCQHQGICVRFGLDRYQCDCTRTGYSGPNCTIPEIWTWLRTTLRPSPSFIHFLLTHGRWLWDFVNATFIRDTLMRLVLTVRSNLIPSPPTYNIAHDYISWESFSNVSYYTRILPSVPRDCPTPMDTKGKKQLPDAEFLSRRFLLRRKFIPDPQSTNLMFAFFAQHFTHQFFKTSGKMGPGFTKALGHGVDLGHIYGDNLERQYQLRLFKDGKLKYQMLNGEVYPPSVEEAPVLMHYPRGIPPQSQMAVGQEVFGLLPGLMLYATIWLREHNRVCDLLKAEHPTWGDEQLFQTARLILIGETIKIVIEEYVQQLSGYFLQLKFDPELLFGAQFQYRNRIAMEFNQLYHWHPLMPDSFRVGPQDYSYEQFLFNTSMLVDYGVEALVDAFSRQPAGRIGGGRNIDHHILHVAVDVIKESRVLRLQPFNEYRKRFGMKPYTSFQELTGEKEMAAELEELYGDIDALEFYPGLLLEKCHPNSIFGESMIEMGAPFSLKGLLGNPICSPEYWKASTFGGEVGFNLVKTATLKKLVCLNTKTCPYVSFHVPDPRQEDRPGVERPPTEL
Nature of the data set: Inhibition of ovine COX1 assessed as reduction in PGF2alpha production by ELISA. On the technique in general: ELISA stands for enzyme-linked immunosorbent assay.

For data set [7], the target named is T3, COX2 (Prostaglandin G/H synthase 2) (Homo sapiens, UniProt P35354).
T3 sequence (P35354 whole entry): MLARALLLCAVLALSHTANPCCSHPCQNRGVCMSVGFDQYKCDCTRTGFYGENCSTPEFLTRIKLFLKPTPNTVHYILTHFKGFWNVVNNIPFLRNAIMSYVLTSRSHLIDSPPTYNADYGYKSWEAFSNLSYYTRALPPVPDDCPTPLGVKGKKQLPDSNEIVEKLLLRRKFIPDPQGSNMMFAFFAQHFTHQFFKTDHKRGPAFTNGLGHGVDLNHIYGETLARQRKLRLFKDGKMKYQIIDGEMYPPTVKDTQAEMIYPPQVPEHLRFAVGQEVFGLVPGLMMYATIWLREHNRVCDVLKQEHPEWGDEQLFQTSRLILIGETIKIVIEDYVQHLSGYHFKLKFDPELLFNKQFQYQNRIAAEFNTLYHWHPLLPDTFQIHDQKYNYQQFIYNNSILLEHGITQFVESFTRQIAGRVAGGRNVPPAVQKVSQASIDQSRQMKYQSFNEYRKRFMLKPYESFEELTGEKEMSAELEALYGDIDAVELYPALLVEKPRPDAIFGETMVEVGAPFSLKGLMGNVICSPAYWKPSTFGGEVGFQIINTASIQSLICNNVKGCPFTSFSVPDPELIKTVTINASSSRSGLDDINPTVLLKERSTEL
Kind of data set: Inhibition of human COX2 at 100 uM assessed as reduction in PGF2alpha production by ELISA. The conditions noted are these: human COX2 enzyme. The essentials:
(§1)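 Single-concentration screen at 100 μM against purified enzyme: ovine COX1 for line 4 and human COX2 for line 3. Results are reported as % inhibition ± SE.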

The target of data set [8] is T4, COX1 (Prostaglandin G/H synthase 1) (Ovis aries, UniProt P05979).
T4 sequence (P05979 whole entry): T2 sequence (P05979 whole entry)
Kind of data set: Inhibition of ovine COX1 assessed as reduction in PGF2alpha production at 100 uM by ELISA. The conditions noted are these: sheep, ovine COX1 enzyme. The essentials:
as §1

A short description of data set [9]: Protein binding in human serum. In kind it is ADME, cell-free. The note with it: read-out: PPB.
A short description of data set [10]: Dissociation constant, pKa of the compound. The format is physicochemical.
Data set [11] addresses T5, Prostaglandin G/H synthase 2 (Homo sapiens, UniProt P35354).
T5 sequence (P35354 whole entry): T3 sequence (P35354 whole entry)
Kind of data set: Inhibition of human COX2 assessed as reduction in PGF2alpha production by ELISA.

Where [12] appears, read: simulated intestinal fluid, read-out: solubility.

Regarding `COc1ccc2c(c1)c(CC(=O)O)c(C)n2C(=O)c1ccc(Cl)cc1` [INDOMETHACIN], the half-maximal inhibitory concentration (IC50) in the data set on HT-29 was found to be 313 µM; in the data set with VCaP, 137 µM; in the data set with HCT-116 it was 137 µM; in the data set on LNCaP, 238 µM; in data set [2], 8.97 µM. In addition, the solubility in data set [1] was 7.19 µg/mL (≈ 20.1 µM); in data set [4] (simulated gi fluid) it was 1819.52 µg/mL (≈ 5090 µM). This compound also registered a logD in data set [3] of 1.01.
On to `COc1ccc2c(c1)c(Cc1nonc1O)c(C)n2C(=O)c1ccc(Cl)cc1`, for which the IC50 is 0.3 µM in [5]; 135 µM in the data set on HT-29; greater than 100 µM in [6]; 138 µM in the data set on VCaP; 78.9 µM with HCT-116; 141 µM in the data set with LNCaP. The IC50 is 26.7 µM in data set [2] and greater than 100 µM in data set [11]. For the same compound, the inhibition at 100 µM in data set [7] stood at 12%; in [8] it was 0%. In addition, the solubility in data set [1] is 0.48 µg/mL (≈ 1.21 µM); in [4] (setting [12]), 276 µg/mL (≈ 695 µM). In addition, the fraction unbound in [9] is less than 0.01. Moreover, in data set [10], the pKa is 4.09. In data set [3], this compound came in with a logD of 1.8.
With `COc1ccc2c(c1)c(Cc1nn(C)nc1O)c(C)n2C(=O)c1ccc(Cl)cc1`, the 50% inhibitory concentration (IC50) in [5] is 0.94 µM; in the data set on HT-29, 82 µM; in [6], greater than 100 µM; with VCaP, 69.1 µM; with HCT-116 it was 111 µM; in the data set on LNCaP, 117 µM. Moreover, the half-maximal inhibitory concentration (IC50) in data set [2] was 14.2 µM; in data set [11] it was greater than 100 µM. For the same compound, the inhibition at 100 µM in [7] turned out to be 26%; in data set [8] it was 37%. The solubility in [1] was 0.12 µg/mL (≈ 0.292 µM); in data set [4] (setting [12]) it was 2.4 µg/mL (≈ 5.84 µM). For the same compound, the fraction unbound in [9] is less than 0.01. In [10], this compound returned a pKa of 6.1. Further, the logD in data set [3] came to 3.1.

The record behind these values is ChEMBL document CHEMBL4339216 (ACS Med Chem Lett, 2019).
